Assay results as given in ChEMBL document CHEMBL4396885, “Thioether-based 2-aminobenzamide derivatives: Novel HDAC inhibitors with potent in vitro and in vivo antitumor activity” (Eur J Med Chem, 2019).

What was measured:
A549 [1] = experiment: Antiproliferative activity against human A549 cells assessed as growth inhibition at 2 uM after 72 hrs by CCK-8 assay relative to control; assay type: functional; details: A549, 72 h, read-out: GI
A549 [2] = experiment: Antiproliferative activity against human A549 cells assessed as growth inhibition at 8 uM after 72 hrs by CCK-8 assay relative to control; assay type: functional; details: A549, 72 h, read-out: GI
A-375 [3] = experiment: Antiproliferative activity against human A375 cells assessed as growth inhibition at 2 uM after 72 hrs by CCK-8 assay relative to control; assay type: functional; details: A-375, 72 h, read-out: GI
A-375 [4] = experiment: Antiproliferative activity against human A375 cells assessed as growth inhibition at 8 uM after 72 hrs by CCK-8 assay relative to control; assay type: functional; details: A-375, 72 h, read-out: GI
SMMC-7721 [5] = experiment: Antiproliferative activity against human SMMC7721 cells assessed as growth inhibition at 2 uM after 72 hrs by CCK-8 assay relative to control; assay type: functional; details: SMMC-7721, 72 h, read-out: GI
SMMC-7721 [6] = experiment: Antiproliferative activity against human SMMC7721 cells assessed as growth inhibition at 8 uM after 72 hrs by CCK-8 assay relative to control; assay type: functional; details: SMMC-7721, 72 h, read-out: GI
HCT-116 [7] = experiment: Antiproliferative activity against human HCT116 cells assessed as growth inhibition at 2 uM after 72 hrs by CCK-8 assay relative to control; assay type: functional; details: HCT-116, 72 h, read-out: GI
HCT-116 [8] = experiment: Antiproliferative activity against human HCT116 cells assessed as growth inhibition at 8 uM after 72 hrs by CCK-8 assay relative to control; assay type: functional; details: HCT-116, 72 h, read-out: GI
HeLa [9] = experiment: Antiproliferative activity against human HeLa cells assessed as growth inhibition at 2 uM after 72 hrs by CCK-8 assay relative to control; assay type: functional; details: read-out: GI
HeLa [10] = experiment: Antiproliferative activity against human HeLa cells assessed as growth inhibition at 8 uM after 72 hrs by CCK-8 assay relative to control; assay type: functional; details: read-out: GI
HCT-116 [11] = experiment: Antiproliferative activity against human HCT116 cells assessed as decrease in cell viability after 72 hrs by CCK-8 assay; assay type: functional, cell-based; details: HCT-116, 72 h
Summary of the method: (§1)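 Cells grown to 70–85% confluence (A375, A549, HCT116 in RPMI1640; HeLa, SMMC7721 in DMEM; 10% FBS, 37 °C, 5% CO2), seeded 4000/well, dosed after 12 h across a concentration range, incubated 72 h, then CCK-8 for 1 h; absorbance at 450 nm. IC50 as mean ± SD of three separate experiments.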

HeLa [12] = experiment: Antiproliferative activity against human HeLa cells assessed as decrease in cell viability after 72 hrs by CCK-8 assay; assay type: functional, cell-based; summary of the method: as §1
A-375 [13] = experiment: Antiproliferative activity against human A375 cells assessed as decrease in cell viability after 72 hrs by CCK-8 assay; assay type: functional, cell-based; details: A-375, 72 h; summary of the method: as §1
SMMC-7721 [14] = experiment: Antiproliferative activity against human SMMC7721 cells assessed as decrease in cell viability after 72 hrs by CCK-8 assay; assay type: functional, cell-based; details: SMMC-7721, 72 h; summary of the method: as §1
A549 [15] = experiment: Antiproliferative activity against human A549 cells assessed as decrease in cell viability after 72 hrs by CCK-8 assay; assay type: functional, cell-based; details: A549, 72 h; summary of the method: as §1

Row | IC50 (HCT-116 [11]) [µM] | IC50 (HeLa [12]) [µM] | IC50 (A-375 [13]) [µM] | IC50 (SMMC-7721 [14]) [µM] | IC50 (A549 [15]) [µM] | Structure (SMILES) | inhibition of growth at 2 µM (A549 [1]) [%] | inhibition of growth at 8 µM (A549 [2]) [%] | inhibition of growth at 2 µM (A-375 [3]) [%] | inhibition of growth at 8 µM (A-375 [4]) [%] | inhibition of growth at 2 µM (SMMC-7721 [5]) [%] | inhibition of growth at 8 µM (SMMC-7721 [6]) [%] | inhibition of growth at 2 µM (HCT-116 [7]) [%] | inhibition of growth at 8 µM (HCT-116 [8]) [%] | inhibition of growth at 2 µM (HeLa [9]) [%] | inhibition of growth at 8 µM (HeLa [10]) [%]
1 | 2.78 | 6.68 | 3.61 | 4.49 |  | COC(=O)c1ccccc1SCc1ccc(C(=O)Nc2ccccc2N)cc1 | 44.7 | 46.1 | 35.1 | 70.1 | 18 | 62.5 | 21.8 | 92 | 29.8 | 55.5
2 |  |  |  |  | 0.83 | Nc1ccccc1NC(=O)/C=C/c1ccc(CSc2cccc3ccccc23)cc1 | 59.3 | 71.2 | 1.55 | 36 | 3.7 | 18.3 | 11 | 35.2 | 20.6 | 22.1
3 |  |  | 3.67 |  | 1.19 | Nc1ccccc1NC(=O)/C=C/c1ccc(CSc2ccc(F)cc2)cc1 | 51.2 | 59.1 | 28.8 | 24.6 | 18.3 | 15.4 | 14.1 | 20.2 | 7.09 | 10.4
4 |  |  | 15.7 | 10.9 | 1.15 | Nc1ccccc1NC(=O)/C=C/c1ccc(CSCCc2ccccc2)cc1 | 45.7 | 50.3 | 41.9 | 37.4 | 14.7 | 15.8 | 18 | 10.6 | 0.19 | 3.57
5 |  |  | 1.55 |  | 0.64 | CC(C)(C)c1ccc(SCc2ccc(/C=C/C(=O)Nc3ccccc3N)cc2)cc1 | 71.5 | 79.8 | 38.4 | 35.5 | 18.3 | 23.6 | 6.66 | 39 | 17.5 | 9.8
6 | 4.01 | 5.01 |  | 5.77 |  | Nc1ccccc1NC(=O)c1ccc(CSc2ccc(F)cc2)cc1 | 43.4 | 44.5 | 19.4 | 54.3 | 6.58 | 81.9 | 13.5 | 90.6 | 27.9 | 79.3
7 |  |  |  |  | 1.3 | CCc1ccc(SCc2ccc(/C=C/C(=O)Nc3ccccc3N)cc2)cc1 | 60.7 | 68.6 | 5.27 | 58.4 | 13.2 | 19.5 | 3.29 | 2.68 | 3.96 | 20.9

The remaining lines, values behind:

Row | Structure (SMILES) | IC50 (HCT-116 [11]) [µM] | IC50 (HeLa [12]) [µM] | IC50 (A-375 [13]) [µM] | IC50 (SMMC-7721 [14]) [µM] | IC50 (A549 [15]) [µM] | inhibition of growth at 2 µM (A549 [1]) [%] | inhibition of growth at 8 µM (A549 [2]) [%] | inhibition of growth at 2 µM (A-375 [3]) [%] | inhibition of growth at 8 µM (A-375 [4]) [%] | inhibition of growth at 2 µM (SMMC-7721 [5]) [%] | inhibition of growth at 8 µM (SMMC-7721 [6]) [%] | inhibition of growth at 2 µM (HCT-116 [7]) [%] | inhibition of growth at 8 µM (HCT-116 [8]) [%] | inhibition of growth at 2 µM (HeLa [9]) [%] | inhibition of growth at 8 µM (HeLa [10]) [%]
8 | Nc1ccccc1NC(=O)c1ccc(CSc2ccc(Cl)cc2)cc1 | 3.75 | 12.7 |  |  |  | 47.3 | 50.4 | 25.2 | 48.6 | 2.93 | 16.5 | 17.5 | 76.6 | 19.2 | 51.4
9 | Nc1ccccc1NC(=O)/C=C/c1ccc(CSc2ccc(Cl)cc2)cc1 |  |  |  |  |  | 55.2 | 59.6 | 13.4 | 48.2 | 15.2 | 16.4 | 5.62 | 3.27 | 1.94 | 17.3
10 | Nc1ccccc1NC(=O)c1ccc(CSc2cccc(F)c2)cc1 | 2.87 | 3.24 | 3.9 | 3.28 |  | 46.9 | 72.7 | 37.7 | 76.2 | 18.6 | 83 | 5.5 | 81.3 | 22.5 | 78.4
11 | Nc1ccccc1NC(=O)c1ccc(CSc2ccc(Br)cc2)cc1 |  |  |  |  |  | 33.2 | 45.6 | 4.35 | 6.17 | 10 | 25.3 | 9.96 | 67.7 | 18.8 | 38.2
12 | COc1ccc(SCc2ccc(/C=C/C(=O)Nc3ccccc3N)cc2)cc1OC |  |  |  |  |  | 65.5 | 80.6 | 46 | 46.4 | 14.3 | 44.6 | 12.9 | 49.5 | 10.1 | 21.9
13 | Cc1cc(C)cc(SCc2ccc(/C=C/C(=O)Nc3ccccc3N)cc2)c1 |  |  |  |  |  | 46.1 | 47.3 | 8.78 | 2.49 | 8.61 | 7.13 | 7.98 | 4.2 | 11.7 | 3.39
14 | CC(C)(C)c1ccc(SCc2ccc(C(=O)Nc3ccccc3N)cc2)cc1 |  |  |  |  |  | 38.6 | 67 | 2.13 | 33.1 | 23.6 | 46.1 | 4.81 | 60.5 | 9.73 | 40.2
15 | Cc1ccc(SCc2ccc(C(=O)Nc3ccccc3N)cc2)cc1 | 2.63 | 4.25 | 3.7 | 3.74 | 3.27 | 40.5 | 78.3 | 17.5 | 67 | 25.1 | 82.7 | 74.8 | 84 | 33.8 | 79.2
16 | Cc1ccc(SCc2ccc(/C=C/C(=O)Nc3ccccc3N)cc2)cc1 |  |  |  |  |  | 43.4 | 48.2 | 22.9 | 31.2 | 22 | 22.1 | 6.23 | 4.93 | 25.4 | 21.7
17 | Nc1ccccc1NC(=O)c1ccc(CSc2ccc(C(F)(F)F)cn2)cc1 |  |  |  |  |  | 37.1 | 38.9 | 4.3 | 5.34 | 12.4 | 7.57 | 1.2 | 25.8 | 11.5 | 16.5
18 | Nc1ccccc1NC(=O)/C=C/c1ccc(CSc2cccc(F)c2)cc1 |  |  |  |  |  | 50.7 | 56.6 | 6.75 | 9.08 | 8.56 | 8.25 | 7.95 | 3.22 | 2.25 | 18.6
19 | Nc1ccccc1NC(=O)/C=C/c1ccc(CSc2ccc(C(F)(F)F)cn2)cc1 |  |  |  |  |  | 51.7 | 56.5 | 10.3 | 3.96 | 12.1 | 20.1 | 4.42 | 14.9 | 6.07 | 6.82
